We go through 1 molecule from ChEMBL document CHEMBL4354843, “Structure-Based Design of a Potent and Selective Covalent Inhibitor for SRC Kinase That Targets a P-Loop Cysteine” (J Med Chem, 2020).

Data set [1] in a line: AUC in B6 mouse at 5 mg/kg, ip. In kind it is ADME, organism-based. The conditions noted are these: in vivo.
The test system of data set [2] is ALK tyrosine kinase receptor (Homo sapiens), Q9UM73 [C1156Y]. Briefly: Binding affinity to wild-type human partial length ALK C1156Y mutant (I1088 to E1409 residues) expressed in mammalian expression system assessed as residual binding level at 1 uM by Kinomescan method relative to control.
ALK tyrosine kinase receptor (Homo sapiens), Q9UM73 [C1156Y], sequence (Q9UM73 whole entry C1156Y, looked up, the tested form may be a part): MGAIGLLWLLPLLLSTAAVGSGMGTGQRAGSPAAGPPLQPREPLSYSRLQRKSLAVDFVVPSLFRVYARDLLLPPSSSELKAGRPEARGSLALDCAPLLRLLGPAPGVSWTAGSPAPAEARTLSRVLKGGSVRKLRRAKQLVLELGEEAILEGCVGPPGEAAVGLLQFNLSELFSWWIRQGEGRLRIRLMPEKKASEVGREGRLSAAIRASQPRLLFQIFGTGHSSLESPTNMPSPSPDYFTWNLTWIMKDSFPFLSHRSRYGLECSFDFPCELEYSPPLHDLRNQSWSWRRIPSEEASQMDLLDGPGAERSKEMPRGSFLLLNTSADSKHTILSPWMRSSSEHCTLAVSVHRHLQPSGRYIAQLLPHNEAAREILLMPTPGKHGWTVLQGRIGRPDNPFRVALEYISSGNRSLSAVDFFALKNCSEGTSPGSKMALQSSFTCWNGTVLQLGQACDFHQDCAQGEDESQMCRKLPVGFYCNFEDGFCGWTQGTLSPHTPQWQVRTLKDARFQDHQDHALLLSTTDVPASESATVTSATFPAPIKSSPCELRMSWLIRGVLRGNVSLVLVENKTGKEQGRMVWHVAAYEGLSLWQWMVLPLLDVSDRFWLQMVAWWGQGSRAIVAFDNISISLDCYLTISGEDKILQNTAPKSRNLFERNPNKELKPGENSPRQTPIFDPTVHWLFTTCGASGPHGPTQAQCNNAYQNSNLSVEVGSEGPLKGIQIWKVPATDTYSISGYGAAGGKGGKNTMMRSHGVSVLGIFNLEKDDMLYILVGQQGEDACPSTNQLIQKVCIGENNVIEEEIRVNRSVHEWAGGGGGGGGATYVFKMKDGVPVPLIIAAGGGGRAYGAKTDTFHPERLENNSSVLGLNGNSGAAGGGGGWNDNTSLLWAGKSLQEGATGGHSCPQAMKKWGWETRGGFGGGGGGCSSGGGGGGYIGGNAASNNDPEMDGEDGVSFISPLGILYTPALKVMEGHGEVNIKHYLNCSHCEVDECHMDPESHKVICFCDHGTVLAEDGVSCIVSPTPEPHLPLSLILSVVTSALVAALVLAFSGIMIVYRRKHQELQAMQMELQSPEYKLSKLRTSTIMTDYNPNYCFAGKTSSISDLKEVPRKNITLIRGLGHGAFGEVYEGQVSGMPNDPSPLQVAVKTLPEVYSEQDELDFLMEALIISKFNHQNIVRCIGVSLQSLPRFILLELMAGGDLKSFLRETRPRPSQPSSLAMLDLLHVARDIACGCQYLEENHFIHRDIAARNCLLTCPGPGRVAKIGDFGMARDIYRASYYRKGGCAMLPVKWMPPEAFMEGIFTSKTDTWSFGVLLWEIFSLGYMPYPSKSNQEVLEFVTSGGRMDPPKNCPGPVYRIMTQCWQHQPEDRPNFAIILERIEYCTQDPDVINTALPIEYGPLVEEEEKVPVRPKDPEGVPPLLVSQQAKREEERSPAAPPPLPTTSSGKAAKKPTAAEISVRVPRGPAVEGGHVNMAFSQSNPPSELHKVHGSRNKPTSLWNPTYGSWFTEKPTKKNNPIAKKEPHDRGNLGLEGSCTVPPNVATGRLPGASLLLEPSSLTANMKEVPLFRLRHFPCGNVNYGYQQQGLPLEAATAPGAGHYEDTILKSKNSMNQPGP
The target in data set [3] is NUAK family SNF1-like kinase 1 (Homo sapiens) (UniProt O60285). Nature of the data set: Binding affinity to wild-type human partial length ARK5 (E25 to I332 residues) expressed in bacterial expression system assessed as residual binding level at 1 uM by Kinomescan method relative to control.
NUAK family SNF1-like kinase 1 (Homo sapiens), sequence (O60285 whole entry, the tested form may be a part): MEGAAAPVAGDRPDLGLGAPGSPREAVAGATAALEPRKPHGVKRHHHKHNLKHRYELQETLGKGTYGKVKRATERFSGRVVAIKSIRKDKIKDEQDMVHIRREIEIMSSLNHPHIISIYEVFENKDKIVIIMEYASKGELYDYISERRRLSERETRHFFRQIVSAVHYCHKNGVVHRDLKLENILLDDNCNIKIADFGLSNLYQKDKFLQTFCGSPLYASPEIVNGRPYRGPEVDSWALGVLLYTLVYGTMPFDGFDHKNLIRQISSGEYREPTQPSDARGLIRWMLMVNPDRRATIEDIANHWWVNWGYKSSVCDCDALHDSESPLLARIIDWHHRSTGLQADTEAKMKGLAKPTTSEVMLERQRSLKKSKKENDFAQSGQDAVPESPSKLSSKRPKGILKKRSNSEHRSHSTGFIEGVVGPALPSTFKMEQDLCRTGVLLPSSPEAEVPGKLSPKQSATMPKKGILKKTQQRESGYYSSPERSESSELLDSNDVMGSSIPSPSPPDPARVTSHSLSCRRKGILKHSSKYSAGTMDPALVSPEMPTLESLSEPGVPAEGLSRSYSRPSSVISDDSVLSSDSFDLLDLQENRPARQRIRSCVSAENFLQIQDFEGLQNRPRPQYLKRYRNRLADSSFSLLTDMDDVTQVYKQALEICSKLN
For data set [4], the target named is BMP-2-inducible protein kinase (Homo sapiens) (UniProt Q9NSY1). Nature of the data set: Binding affinity to wild-type human partial length BIKE (S34 to N329 residues) expressed in bacterial expression system assessed as residual binding level at 1 uM by Kinomescan method relative to control. In short, it runs like this:
(§1)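 KinomeScan, an active site-directed competition binding panel of 468 kinases. The test compound was at 1 μM. The readout is remaining kinase binding as a percentage of the DMSO control. Scores above 35% were treated as weak binding and not listed.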

Data set [5] deals with Serine/threonine-protein kinase BRSK1 (Homo sapiens) (UniProt Q8TDC3). Nature of the data set: Binding affinity to wild-type human partial length BRSK1 (M1 to E754 residues) expressed in bacterial expression system assessed as residual binding level at 1 uM by Kinomescan method relative to control.
In data set [6] the target is Calcium/calmodulin-dependent protein kinase type II subunit gamma (Homo sapiens) (UniProt Q13555). Briefly: Binding affinity to wild-type human partial length CAMK2G (R9 to A303 residues) expressed in bacterial expression system assessed as residual binding level at 1 uM by Kinomescan method relative to control.
Data set [7] concerns the target Cyclin-dependent kinase-like 1 (Homo sapiens) (UniProt Q00532). Briefly: Binding affinity to wild-type human full length CDKL1 (M1 to I358 residues) expressed in mammalian expression system assessed as residual binding level at 1 uM by Kinomescan method relative to control. Summed up:
as §1

Data set [8] concerns the target Serine/threonine-protein kinase Chk2 (Homo sapiens) (UniProt O96017). Nature of the data set: Binding affinity to wild-type human partial length CHEK2 (S253 to E574 residues) expressed in bacterial expression system assessed as residual binding level at 1 uM by Kinomescan method relative to control. In short, it runs like this:
as §1

In data set [9] the target is Casein kinase I isoform gamma-1 (Homo sapiens) (UniProt Q9HCP0). Nature of the data set: Binding affinity to wild-type human partial length CSNK1G1 (T15 to S353 residues) expressed in bacterial expression system assessed as residual binding level at 1 uM by Kinomescan method relative to control.
Data set [10] deals with Mitogen-activated protein kinase 3 (Homo sapiens) (UniProt P27361). Briefly: Binding affinity to wild-type human full length ERK1 (M1 to P379 residues) expressed in bacterial expression system assessed as residual binding level at 1 uM by Kinomescan method relative to control. Summed up: (§2)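 Active-site-directed KinomeScan competition binding panel covering 468 kinases, compound tested at 1 μM. Each readout is the kinase signal remaining with compound, expressed as a percentage of the DMSO control. […]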

For data set [11], the target named is Serine/threonine-protein kinase/endoribonuclease IRE1 (Homo sapiens) (UniProt O75460). Briefly: Binding affinity to wild-type human partial length ERN1 (S551 to E852 residues) expressed in mammalian expression system assessed as residual binding level at 1 uM by Kinomescan method relative to control. In short, it runs like this:
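Active-site-directed competition binding panel of 468 kinases (KinomeScan), compound at 1 μM. The read-out is kinase remaining bound, given as a percentage of the DMSO control. […]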

For data set [12], the target named is Fibroblast growth factor receptor 1 (Homo sapiens, UniProt P11362). Briefly: Binding affinity to wild-type human partial length FGFR1 (P357 to V669 residues) expressed in bacterial expression system assessed as residual binding level at 1 uM by Kinomescan method relative to control.
The target of data set [13] is G protein-coupled receptor kinase 3 (Homo sapiens) (UniProt P35626). Briefly: Binding affinity to wild-type human full length GRK3 (M1 to L688 residues) expressed in mammalian expression system assessed as residual binding level at 1 uM by Kinomescan method relative to control. In short, it runs like this:
as §2

The target of data set [14] is Serine/threonine-protein kinase LATS1 (Homo sapiens) (UniProt O95835). Briefly: Binding affinity to wild-type human partial length LATS1 (Q678 to V1130 residues) expressed in bacterial expression system assessed as residual binding level at 1 uM by Kinomescan method relative to control.
The target of data set [15] is Leucine-rich repeat serine/threonine-protein kinase 2 (Homo sapiens) (UniProt Q5S007). Nature of the data set: Binding affinity to wild-type human partial length LRRK2 (H970 to E2527 residues) expressed in mammalian expression system assessed as residual binding level at 1 uM by Kinomescan method relative to control.
Data set [16] deals with Myosin light chain kinase family member 4 (Homo sapiens) (UniProt Q86YV6). Briefly: Binding affinity to wild-type human partial length MYLK4 (V79 to S380 residues) expressed in bacterial expression system assessed as residual binding level at 1 uM by Kinomescan method relative to control.
Data set [17] addresses Myosin-IIIb (Homo sapiens) (UniProt Q8WXR4). Briefly: Binding affinity to wild-type human partial length MYO3B (M1 to D357 residues) expressed in bacterial expression system assessed as residual binding level at 1 uM by Kinomescan method relative to control.
The target of data set [18] is Mitogen-activated protein kinase 14 (Homo sapiens) (UniProt Q16539). Nature of the data set: Binding affinity to wild-type human full length p38-alpha (M1 to S360 residues) expressed in bacterial expression system assessed as residual binding level at 1 uM by Kinomescan method relative to control. In short, it runs like this:
as §1

Data set [19] relates to Phosphatidylinositol 4,5-bisphosphate 3-kinase catalytic subunit alpha isoform (Homo sapiens), P42336 [H1047L]. Briefly: Binding affinity to human partial length PIK3CA H1047L mutant (R108 to N1068 residues) expressed in mammalian expression system assessed as residual binding level at 1 uM by Kinomescan method relative to control. Summed up:
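KinomeScan active site-directed competition binding panel (468 kinases), compound tested at 1 μM. Result expressed as remaining kinase signal versus DMSO control (percent of control).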

Data set [20] has as its target Phosphatidylinositol 4-phosphate 5-kinase type-1 gamma (Homo sapiens) (UniProt O60331). Nature of the data set: Binding affinity to wild-type human partial length PIP5K1C (M1 to T668 residues) expressed in mammalian expression system assessed as residual binding level at 1 uM by Kinomescan method relative to control.
Data set [21] deals with Rho-associated protein kinase 2 (Homo sapiens) (UniProt O75116). Nature of the data set: Binding affinity to wild-type human partial length ROCK2 (M1 to T431 residues) expressed in mammalian expression system assessed as residual binding level at 1 uM by Kinomescan method relative to control.
Rho-associated protein kinase 2 (Homo sapiens), sequence (O75116 whole entry, looked up, the tested form may be a part): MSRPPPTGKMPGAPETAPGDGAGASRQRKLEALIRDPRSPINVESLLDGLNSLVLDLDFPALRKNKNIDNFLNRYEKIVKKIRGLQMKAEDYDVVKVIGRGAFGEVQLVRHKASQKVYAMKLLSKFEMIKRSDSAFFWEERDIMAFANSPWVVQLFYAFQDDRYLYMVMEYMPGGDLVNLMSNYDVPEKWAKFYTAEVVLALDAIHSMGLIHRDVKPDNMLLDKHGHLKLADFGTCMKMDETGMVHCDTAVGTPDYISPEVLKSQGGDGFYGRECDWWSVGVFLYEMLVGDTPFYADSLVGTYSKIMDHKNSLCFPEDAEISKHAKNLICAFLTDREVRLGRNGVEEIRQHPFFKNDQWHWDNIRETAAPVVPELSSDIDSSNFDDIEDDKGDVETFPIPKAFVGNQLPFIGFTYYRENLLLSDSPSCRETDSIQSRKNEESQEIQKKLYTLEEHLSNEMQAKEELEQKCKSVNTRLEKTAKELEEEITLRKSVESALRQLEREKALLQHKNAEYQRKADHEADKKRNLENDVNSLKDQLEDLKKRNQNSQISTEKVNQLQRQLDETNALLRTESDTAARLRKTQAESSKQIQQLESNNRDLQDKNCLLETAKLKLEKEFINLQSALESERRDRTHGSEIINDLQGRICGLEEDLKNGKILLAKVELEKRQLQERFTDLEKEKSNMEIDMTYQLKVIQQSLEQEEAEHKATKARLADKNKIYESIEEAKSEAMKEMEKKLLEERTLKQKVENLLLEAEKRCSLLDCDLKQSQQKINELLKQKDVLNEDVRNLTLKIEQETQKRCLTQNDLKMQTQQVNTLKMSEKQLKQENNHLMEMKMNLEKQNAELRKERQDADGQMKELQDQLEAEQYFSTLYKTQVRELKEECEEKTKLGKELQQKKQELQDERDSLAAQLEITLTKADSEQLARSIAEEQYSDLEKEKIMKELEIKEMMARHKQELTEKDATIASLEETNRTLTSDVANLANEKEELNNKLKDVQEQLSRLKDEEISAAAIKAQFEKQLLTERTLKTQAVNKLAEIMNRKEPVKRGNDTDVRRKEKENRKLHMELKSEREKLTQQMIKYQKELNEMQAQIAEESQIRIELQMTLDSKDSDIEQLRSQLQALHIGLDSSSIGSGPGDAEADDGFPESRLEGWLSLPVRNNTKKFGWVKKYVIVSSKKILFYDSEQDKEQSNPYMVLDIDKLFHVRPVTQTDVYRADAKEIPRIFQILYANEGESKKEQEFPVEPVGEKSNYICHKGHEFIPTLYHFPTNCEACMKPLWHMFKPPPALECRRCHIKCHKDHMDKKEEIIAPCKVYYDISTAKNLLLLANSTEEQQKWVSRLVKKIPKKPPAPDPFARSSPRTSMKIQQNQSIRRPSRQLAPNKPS
Data set [22] concerns the target NT-3 growth factor receptor (Homo sapiens) (UniProt Q16288). Nature of the data set: Binding affinity to wild-type human partial length TRKC (Q531 to G825 residues) expressed in mammalian expression system assessed as residual binding level at 1 uM by Kinomescan method relative to control.

By AUC is commonly meant concentration integrated over time. Read a high AUC as high exposure.

NT-3 growth factor receptor (Homo sapiens), sequence (Q16288 32-839 limits assumed): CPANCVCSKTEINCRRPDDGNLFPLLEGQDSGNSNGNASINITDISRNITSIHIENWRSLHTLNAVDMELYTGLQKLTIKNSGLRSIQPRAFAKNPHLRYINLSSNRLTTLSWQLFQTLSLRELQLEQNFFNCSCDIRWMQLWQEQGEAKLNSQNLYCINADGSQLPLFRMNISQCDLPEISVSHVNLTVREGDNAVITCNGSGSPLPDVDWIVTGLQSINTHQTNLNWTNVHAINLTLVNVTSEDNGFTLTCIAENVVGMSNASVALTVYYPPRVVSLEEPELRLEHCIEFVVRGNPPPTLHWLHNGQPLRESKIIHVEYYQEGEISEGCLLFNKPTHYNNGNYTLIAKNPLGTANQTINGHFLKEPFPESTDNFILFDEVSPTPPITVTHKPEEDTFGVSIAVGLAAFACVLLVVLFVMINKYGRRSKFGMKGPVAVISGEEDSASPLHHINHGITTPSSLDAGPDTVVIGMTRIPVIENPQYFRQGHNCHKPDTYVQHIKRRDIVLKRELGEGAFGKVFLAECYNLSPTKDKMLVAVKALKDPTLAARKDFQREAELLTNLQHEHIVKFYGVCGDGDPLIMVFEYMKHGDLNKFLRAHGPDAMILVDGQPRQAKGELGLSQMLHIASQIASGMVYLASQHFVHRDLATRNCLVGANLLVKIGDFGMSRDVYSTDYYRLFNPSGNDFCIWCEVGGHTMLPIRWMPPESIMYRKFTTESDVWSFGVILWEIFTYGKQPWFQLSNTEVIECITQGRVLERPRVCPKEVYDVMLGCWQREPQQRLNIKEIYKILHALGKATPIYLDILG
Serine/threonine-protein kinase Chk2 (Homo sapiens), sequence (O96017 whole entry, the tested form may be a part): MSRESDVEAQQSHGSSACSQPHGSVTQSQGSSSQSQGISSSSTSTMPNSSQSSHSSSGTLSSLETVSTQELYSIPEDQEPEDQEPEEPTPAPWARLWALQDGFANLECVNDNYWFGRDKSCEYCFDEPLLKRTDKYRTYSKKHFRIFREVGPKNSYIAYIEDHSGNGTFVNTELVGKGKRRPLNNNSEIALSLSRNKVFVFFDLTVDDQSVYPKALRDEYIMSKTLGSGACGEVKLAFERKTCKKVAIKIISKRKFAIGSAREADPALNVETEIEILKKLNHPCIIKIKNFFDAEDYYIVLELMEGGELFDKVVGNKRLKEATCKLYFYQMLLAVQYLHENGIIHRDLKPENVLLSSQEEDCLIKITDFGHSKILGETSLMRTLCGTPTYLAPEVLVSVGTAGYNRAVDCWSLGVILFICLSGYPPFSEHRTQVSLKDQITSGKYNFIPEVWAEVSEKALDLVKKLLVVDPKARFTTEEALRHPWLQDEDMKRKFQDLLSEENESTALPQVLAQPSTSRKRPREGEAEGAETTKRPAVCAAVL

In [1], `C=CC(=O)Nc1ccccc1Nc1nc(Nc2ccc(N3CCN(C)CC3)cc2)ncc1C(=O)Nc1c(C)cccc1Cl` had an AUC of 212 ng·h/mL. The Activity in data set [2] is 99%; in data set [3], 100%; in [4], 94%; in [5], 100%; in data set [6], 100%; in [7], 72%. The Activity in data set [8] came to 90%; in [9], 100%; in [10], 100%; in data set [11], 98%; in [12] it was 100%; in data set [13] it was 100%. In addition, the Activity in data set [14] turned out to be 100%; in data set [15], 100%; in [16], 100%; in data set [17], 91%; in [18], 28%; in data set [19], 71%. Further, the Activity in [20], in [21] and in data set [22] was 100% in each case.
